Assays:
[1] = tested on: caspase-like proteasome activity; experiment: Cell-based Proteasome-Glo caspase-like assay
Summary of the method: (§1)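 Cell-based Proteasome-Glo kits: a luminogenic peptide substrate is cleaved by the proteasome to aminoluciferin, which Ultra-Glo luciferase consumes to give luminescence proportional to the corresponding protease activity. Luminescence read on a plate reader.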

SEM cells [2] = experiment: Cell cycle analysis; assay type: cell-based; settings: 48 h, dose dependent
Summary of the method: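 SEM cells (RPMI1640, 10% FCS, 37°C, 5% CO2) exposed to test compound for 48 h, then permeabilised. DNA stained with propidium iodide and cell cycle distribution read by FACS.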

human HDAC2 = human HDAC2 (Homo sapiens, UniProt Q92769); experiment: HDAC IC50 profiling, fluorescence-based assay; assay type: biochemical; settings: result in words
Chain of human HDAC2 (Q92769 whole entry): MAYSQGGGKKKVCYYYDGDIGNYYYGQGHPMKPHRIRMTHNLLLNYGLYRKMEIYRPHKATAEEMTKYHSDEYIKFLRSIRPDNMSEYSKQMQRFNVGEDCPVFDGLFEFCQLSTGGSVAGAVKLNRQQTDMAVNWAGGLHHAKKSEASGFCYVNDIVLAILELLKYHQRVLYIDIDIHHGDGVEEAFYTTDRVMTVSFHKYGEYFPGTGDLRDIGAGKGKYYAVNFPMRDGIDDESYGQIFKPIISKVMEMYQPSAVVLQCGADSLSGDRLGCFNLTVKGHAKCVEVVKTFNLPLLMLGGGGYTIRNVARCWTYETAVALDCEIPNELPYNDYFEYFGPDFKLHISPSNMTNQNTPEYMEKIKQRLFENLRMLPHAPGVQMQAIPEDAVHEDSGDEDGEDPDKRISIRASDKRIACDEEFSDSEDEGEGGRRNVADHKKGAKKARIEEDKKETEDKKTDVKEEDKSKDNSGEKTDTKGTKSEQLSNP

[3] = tested on: acetyl-α-tubulin, acetyl-Histone H3, PARP in HL-60, SEM and SUP-B15r cells; experiment: Western blotting of cell lysates; assay type: cell-based; settings: 24 h
Summary of the method: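 HL-60 and SEM cells (RPMI1640, 10% FCS, 37°C, 5% CO2) and TKI-resistant SUP-B15r cells (McCoy's 5A, 20% FCS) exposed to test compound or reference HDAC/proteasome inhibitors for 24 h. Lysates immunoblotted for acetyl-α-tubulin, acetyl-histone H3, PARP and GAPDH.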

human HDAC3 = human HDAC3 (Homo sapiens, UniProt O15379); experiment: HDAC IC50 profiling, fluorescence-based assay; assay type: biochemical; settings: result in words
Chain of human HDAC3 (O15379 whole entry): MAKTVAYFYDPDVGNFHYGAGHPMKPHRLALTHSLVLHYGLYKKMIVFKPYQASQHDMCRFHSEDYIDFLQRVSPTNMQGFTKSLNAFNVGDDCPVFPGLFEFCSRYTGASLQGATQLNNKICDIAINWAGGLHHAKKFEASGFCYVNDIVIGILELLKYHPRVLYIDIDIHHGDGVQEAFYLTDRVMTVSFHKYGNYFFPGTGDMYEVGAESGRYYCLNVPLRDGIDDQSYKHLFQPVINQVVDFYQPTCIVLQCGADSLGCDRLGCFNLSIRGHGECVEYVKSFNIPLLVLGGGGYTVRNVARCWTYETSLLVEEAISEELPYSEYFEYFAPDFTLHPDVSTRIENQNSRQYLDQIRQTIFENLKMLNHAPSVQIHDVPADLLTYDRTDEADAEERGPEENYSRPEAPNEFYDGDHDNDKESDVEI
Chain of human HDAC3 (Q9Y618 395-489 partner limits assumed): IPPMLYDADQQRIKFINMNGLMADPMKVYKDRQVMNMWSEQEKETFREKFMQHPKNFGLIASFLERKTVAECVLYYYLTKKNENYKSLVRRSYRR

human HDAC1 = human HDAC1 (Homo sapiens, UniProt Q13547); experiment: HDAC IC50 profiling, fluorescence-based assay; assay type: biochemical; settings: result in words
Chain of human HDAC1 (Q13547 whole entry): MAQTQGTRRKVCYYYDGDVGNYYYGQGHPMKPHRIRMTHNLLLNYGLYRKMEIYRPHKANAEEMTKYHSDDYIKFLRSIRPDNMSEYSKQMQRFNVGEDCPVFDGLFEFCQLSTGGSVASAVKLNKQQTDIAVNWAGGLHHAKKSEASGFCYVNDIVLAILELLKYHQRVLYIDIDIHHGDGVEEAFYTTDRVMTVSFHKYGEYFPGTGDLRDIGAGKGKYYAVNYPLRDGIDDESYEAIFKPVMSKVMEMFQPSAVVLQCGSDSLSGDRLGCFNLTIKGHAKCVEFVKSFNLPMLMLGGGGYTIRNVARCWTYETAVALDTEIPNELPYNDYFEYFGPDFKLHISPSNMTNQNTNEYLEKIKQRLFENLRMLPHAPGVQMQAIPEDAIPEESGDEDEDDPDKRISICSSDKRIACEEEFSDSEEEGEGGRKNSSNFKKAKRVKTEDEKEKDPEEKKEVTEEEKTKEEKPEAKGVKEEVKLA

[4] = tested on: aggresome accumulation in SEM cells; experiment: Aggresome detection assay; assay type: cell-based; settings: 18 h, at inhibitory concentration
Summary of the method: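 SEM cells (RPMI1640, 10% FCS, 37°C, 5% CO2) exposed to test compound 18 h, then stained for aggresomes and DNA with a Proteostat aggresome detection kit. Imaged by fluorescence microscopy (63X objective), or analysed by FACS, where the aggresome propensity factor is derived from relative mean fluorescence intensity.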

[5] = tested on: trypsin-like proteasome activity; experiment: Cell-based Proteasome-Glo trypsin-like assay
Summary of the method: as §1

[6] = tested on: primary BCP-ALL cells derived from four therapy-refractory patients; assay type: cell-based; settings: Homo sapiens, read-out: IC50 values, range over four patients
SEM cells [7] = experiment: Proliferation assay; assay type: cell-based; settings: at IC50 or 2x IC50 concentrations
Summary of the method: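 SEM cells (RPMI1640, 10% FCS, 37°C, 5% CO2) treated with test compound. Viable cells counted every 24 h by trypan blue exclusion on an automated cell counter.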

SEM cells [8] = experiment: CFU assay; assay type: cell-based; settings: 48 h exposure, colonies counted after 14 days
Summary of the method: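 SEM cells pretreated with test compound or control in liquid medium, then seeded in semisolid methylcellulose-based medium that also contains the compound or control. Colonies counted after 14 days.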

[9] = Cell viability in PBMCs from healthy individuals; assay type: cell-based; settings: human
[10] = tested on: patients with relapsed or refractory multiple myeloma; settings: cited from earlier work
[11] = tested on: peripheral blood derived mononuclear cells (PBMCs); experiment: Cell viability in PBMCs from healthy individuals; assay type: cell-based; settings: PBMCs from healthy individuals

| activity against HDAC2 (human HDAC2) | activity against HDAC3 (human HDAC3) | activity against HDAC1 (human HDAC1) | IC50 [6] | SMILES | inhibition of caspase-like proteasome activity [1] | cell cycle effect (SEM cells [2]) | expression of cleaved PARP (marker of apoptosis) [3] | expression of acetyl-α tubulin and acetyl-histone H3 ([3]; compared to bortezomib) | aggresome accumulation [4] | inhibition of trypsin-like proteasome activity [5] | proliferation of SEM cells (SEM cells [7]) | colony forming capacity (SEM cells [8]) | IC50 at 72 h [9] | response rate ([10]; ricolinostat in combination with bortezomib and dexamethasone) | toxicity and clinical responses as single agent ([10]; single agent) | IC50 against PBMCs, concentration range in words [11] |
| --- | --- | --- | --- | --- | --- | --- | --- | --- | --- | --- | --- | --- | --- | --- | --- | --- |
| low activity | low activity | low activity | 1.51 to 5.23 µM | C[C@H](NC(=O)[C@H](CC(=O)NCC(C)(C)C)NC(=O)c1ccc(C(=O)NO)cc1)C(=O)NCc1ccccc1 [RTS-V5, N^1-((S)-1-(((S)-1-(Benzylamino)-1-oxopropan-2-yl)amino)-4-(neopentylamino)-1,4-dioxobutan-2-yl)-N^4-hydroxyterephthalamide] | unable to inhibit | arrested in S phase | upregulated | enhanced the expression | significantly blocked | unable to inhibit | significantly inhibited | significantly reduced | > 25 µM |  |  |  |
|  |  |  |  | O=C(CCCCCCNC(=O)c1cnc(N(c2ccccc2)c2ccccc2)nc1)NO [Ricolinostat] |  |  |  |  |  |  |  |  |  | 37% | neither significant toxicity nor clinical responses | single-digit micromolar |
|  |  |  |  | CC(C)C[C@H](NC(=O)[C@H](Cc1ccccc1)NC(=O)c1cnccn1)B(O)O [bortezomib] |  |  |  |  |  |  |  |  |  |  |  | submicromolar |

Reference: publication PMC6249066 (Journal of medicinal chemistry, 2018)
